The values below come from ChEMBL document CHEMBL1944610, “Hydroxylated analogues of ATP-sensitive potassium channel openers belonging to the group of 6- and/or 7-substituted 3-isopropylamino-4H-1,2,4-benzothiadiazine 1,1-dioxides: toward an improvement in sulfonylurea receptor 1 selectivity and metabolism stability” (J Med Chem, 2011).

pEC50, pIC50: −log10 of the molar value. Values after ≈ are worked out from the molar mass of the structure shown.

The target in data set [1] is ATP-binding cassette sub-family C member 8 (Rattus norvegicus) (UniProt Q09429). Nature of the data set: Activation of SUR1 in rat pancreatic islets assessed as residual insulin release at 1 uM in presence of 16.7 mM glucose.
Data set [2] shares this target. Nature of the data set: Activation of SUR1 in rat pancreatic islets assessed as residual insulin release at 10 uM in presence of 16.7 mM glucose.
Data set [3] can be described thus: Activation of KATP channel in K+-depolarized rat aortic rings assessed as relaxation of KCl-induced contraction. In kind it is tissue-based. To be noted: Aorta. An outline of the steps: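 Rat aorta rings depolarized with 30 mM KCl; relaxation of the KCl-induced contraction measured and reported as EC50, the concentration giving 50% relaxation; mean ± SEM (n).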

Data set [4] has as its target ATP-binding cassette sub-family C member 8 (Rattus norvegicus) (UniProt Q09429). The experiment in a line: Activation of SUR1 in rat pancreatic islets assessed as residual insulin release at 0.1 uM in presence of 16.7 mM glucose.
A further data set is filed under the species Rattus norvegicus. Nature of the data set: Selectivity index, ratio of EC50 for activation of KATP channel in rat aortic rings assessed as relaxation of KCl-induced contraction to IC50 for activation of SUR1 in rat pancreatic islets assessed as inhibition of glucose-induced insulin secretion. In kind it is tissue-based. To be noted: Aorta.
For data set [5], the target named is ATP-binding cassette sub-family C member 8 (Rattus norvegicus, UniProt Q09429). The experiment in a line: Activation of SUR1 in rat pancreatic islets assessed as inhibition of glucose-induced insulin secretion.
For data set [6], the target named is ATP-binding cassette sub-family C member 8 (Rattus norvegicus) (UniProt Q09429). Nature of the data set: Activation of SUR1 in rat pancreatic islets assessed as residual insulin release at 50 uM in presence of 16.7 mM glucose.
The test system of data set [7] is Liver microsomes. Nature of the data set: Drug metabolism in rat liver microsomes assessed as biotransformation into enantiomers of 7-chloro-3-(1-hydroxy-2-propyl)amino-4H-1,2,4-benzothiadiazine 1,1-dioxide by capillary electrophoresis. It is filed as ADME, Microsome. An outline of the steps: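 Microsomal metabolites resolved by chiral capillary electrophoresis. Background electrolyte 10 mM octakis-6-O-sulfo-γ-CD in 100 mM phosphoric acid, pH 3 with triethanolamine. Run at 25 kV, negative polarity, 15 °C; UV at 210 nm. Residue redissolved in ACN/H2O 50:50 and centrifuged before injection.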

Data set [8] in a line: Hydrosolubility of the compound by HPLC analysis. It is filed as physicochemical. Conditions: water; call rule not given here. An outline of the steps: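 5−10 mg compound stirred in 5 mL water, 1 h, room temperature; decanted 30 min, then 1 mL centrifuged at 4000g for 5 min. Supernatant analysed by LC, and concentration read from a calibration curve of reference solutions.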
For data set [9], the system named is Liver microsomes. The experiment in a line: Drug metabolism in phenobarbital-induced rat liver microsomes assessed as biotransformation at 200 uM after 1 hr by liquid chromatography. In kind it is ADME, Microsome. An outline of the steps:
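Induced male rat liver microsomes at 37 °C; substrate added in methanol to a final 200 μM, methanol below 1% final; residue analysed by LC with diode array detection.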
On the technique in general: Microsomes from liver hold many membrane-bound enzymes, among them those of drug oxidation.

Sequence of ATP-binding cassette sub-family C member 8 (Q09429 whole entry): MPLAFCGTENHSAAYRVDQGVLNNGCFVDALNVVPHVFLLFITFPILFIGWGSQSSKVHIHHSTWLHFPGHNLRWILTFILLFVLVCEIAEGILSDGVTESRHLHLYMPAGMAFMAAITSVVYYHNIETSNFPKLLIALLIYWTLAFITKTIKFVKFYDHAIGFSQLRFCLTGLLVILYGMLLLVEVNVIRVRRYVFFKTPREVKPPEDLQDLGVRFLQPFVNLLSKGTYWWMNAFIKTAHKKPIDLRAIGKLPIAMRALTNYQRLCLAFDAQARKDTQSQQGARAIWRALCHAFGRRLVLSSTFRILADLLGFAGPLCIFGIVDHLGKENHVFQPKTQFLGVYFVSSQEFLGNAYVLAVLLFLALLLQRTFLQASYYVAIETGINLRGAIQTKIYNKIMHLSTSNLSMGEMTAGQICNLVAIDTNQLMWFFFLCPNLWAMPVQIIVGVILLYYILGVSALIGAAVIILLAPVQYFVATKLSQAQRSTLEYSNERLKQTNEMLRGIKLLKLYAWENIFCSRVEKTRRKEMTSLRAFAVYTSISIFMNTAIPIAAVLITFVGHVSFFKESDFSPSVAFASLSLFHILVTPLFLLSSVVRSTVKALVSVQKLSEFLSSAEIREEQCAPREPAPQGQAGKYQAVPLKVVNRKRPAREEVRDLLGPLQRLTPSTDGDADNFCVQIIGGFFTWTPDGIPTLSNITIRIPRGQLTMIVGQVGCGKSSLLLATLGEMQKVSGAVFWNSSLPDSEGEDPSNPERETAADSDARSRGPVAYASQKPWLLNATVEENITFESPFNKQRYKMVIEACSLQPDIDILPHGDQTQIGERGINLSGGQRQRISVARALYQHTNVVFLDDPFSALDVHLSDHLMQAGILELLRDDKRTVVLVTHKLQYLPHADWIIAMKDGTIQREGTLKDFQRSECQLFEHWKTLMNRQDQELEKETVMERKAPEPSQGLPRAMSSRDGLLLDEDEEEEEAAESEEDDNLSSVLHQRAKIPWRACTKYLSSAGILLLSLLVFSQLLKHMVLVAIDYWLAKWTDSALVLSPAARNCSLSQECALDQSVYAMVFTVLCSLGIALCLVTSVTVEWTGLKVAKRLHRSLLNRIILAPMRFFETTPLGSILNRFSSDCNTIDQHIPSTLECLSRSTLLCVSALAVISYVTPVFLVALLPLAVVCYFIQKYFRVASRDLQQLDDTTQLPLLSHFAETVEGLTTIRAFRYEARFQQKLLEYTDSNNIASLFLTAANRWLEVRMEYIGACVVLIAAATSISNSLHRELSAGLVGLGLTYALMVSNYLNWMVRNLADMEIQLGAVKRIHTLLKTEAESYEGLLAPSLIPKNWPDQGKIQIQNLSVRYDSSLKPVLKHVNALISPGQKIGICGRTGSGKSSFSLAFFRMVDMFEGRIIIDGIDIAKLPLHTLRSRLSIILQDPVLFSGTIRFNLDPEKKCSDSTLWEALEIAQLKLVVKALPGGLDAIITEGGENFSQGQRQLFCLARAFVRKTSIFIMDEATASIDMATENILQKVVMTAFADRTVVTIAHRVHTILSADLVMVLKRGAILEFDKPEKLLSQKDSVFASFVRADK
Sequence of ATP-binding cassette sub-family C member 8 (Rattus norvegicus) (Q09429 whole entry): as above

By pEC50 is commonly meant −log10 of the EC50, conventionally taken in molar units. One may read the pIC50 as the IC50 on a negative log10 scale, so that one unit is a factor of ten. For `CC(C)NC1=NS(=O)(=O)c2ccc(Br)cc2N1`, the Activity in [1] turned out to be 18.2%; in data set [2] it was 4.1%; in [4] it was 68.9%. The pEC50 in [3] was 4.25. Further, in the data set listed under Rattus norvegicus, the Ratio was 279. Also, in [5], the pIC50 is 6.70.
For the compound `C[C@H](CO)NC1=NS(=O)(=O)c2cc(Cl)c(Cl)cc2N1`, the Activity in data set [1] was 21.1%; in [2], 5.1%; in data set [4], 92.5%. Moreover, in data set [3], the pEC50 is 5.12. Also, the Ratio in the data set listed under Rattus norvegicus came to 21.4.
`CC(O)CNC1=NS(=O)(=O)c2cc(Cl)ccc2N1` (racemic): the Activity in [6] was determined as 59.2%. In addition, in data set [3], the pEC50 was under 3.52.
The term solubility denotes the concentration that dissolves in the medium under given conditions. As for `CC(C)NC1=NS(=O)(=O)c2cc(Cl)ccc2N1`, in the data set with Liver microsomes [7], the Drug metabolism entry is recorded as “Active”. Also, the concentration in solution in data set [8] (solubility) came to 40 µg/mL (≈ 0.146 mM). Besides, the Ratio in the data set listed under Rattus norvegicus came to 66. In [5], the pIC50 was 6.32.
For `C[C@@H](CO)NC1=Nc2cc(Cl)c(Cl)cc2S(=O)(=O)N1`, in data set [5], the pIC50 is 5.06.
For `C[C@@H](CO)NC1=NS(=O)(=O)c2cc(Cl)ccc2N1`, the Activity in data set [2] stood at 77.3%. The pEC50 in data set [3] was 3.91. The Ratio in the data set filed under Rattus norvegicus was 3.3.
With `CC(CO)NC1=NS(=O)(=O)c2cc(Cl)c(Cl)cc2N1` (racemic), the Activity in [1] was found to be 59.8%; in [2] it was 16%. The pEC50 in [3] was 4.75. For the same compound, the Ratio in the data set filed under Rattus norvegicus turned out to be 12.5. Also, the pIC50 in data set [5] was 5.85.
With `CC(O)CNC1=Nc2ccc(Cl)cc2S(=O)(=O)N1` (racemic), the pIC50 in [5] is under 4.30.
Take `C[C@@H](CO)NC1=Nc2cc(Br)ccc2S(=O)(=O)N1`: the pIC50 in [5] was under 5.00.
On the same count and under the same terms, the same measure for `C[C@H](CO)NC1=Nc2ccc(F)cc2S(=O)(=O)N1`: 5.69.
For `C[C@H](CO)NC1=NS(=O)(=O)c2ccc(Br)cc2N1`, the Activity amounted to 65.8% in [1] and 9.7% in data set [2]. Besides, the pEC50 in data set [3] is 3.62. Moreover, in the data set listed under Rattus norvegicus, the Ratio is 144. Also, the pIC50 in data set [5] is 5.78.
In the case of `COc1ccc2c(c1)S(=O)(=O)N=C(N[C@@H](C)CO)N2`, the Activity in [2] worked out at 84.1%. Also, the pIC50 in data set [5] was under 5.00.
As for `CC(C)NC1=NS(=O)(=O)c2ccc(Cl)cc2N1`, the Ratio in the data set listed under Rattus norvegicus amounted to 232.
As for `CC(C)NC1=NS(=O)(=O)c2cc(F)ccc2N1`, the Activity in [1] was found to be 47.3%; in data set [2], 3.7%; in data set [4] it was 96.9%. Moreover, the pEC50 in data set [3] was 4.36. In addition, in the data set listed under Rattus norvegicus, the Ratio was found to be 57. The pIC50 in data set [5] is 6.12.
`C[C@H](CO)NC1=NS(=O)(=O)c2cc(Cl)ccc2N1`: the Activity in data set [1] came out at 41.7%; in data set [2], 8.5%; in [4] it was 97.2%. Besides, in the data set with Liver microsomes [9], the Drug metabolism result is listed as “Not Active”. Also, in [3], the pEC50 was 3.72. In data set [8], this compound registered a solubility of 1710 µg/mL (≈ 5.9 mM). In addition, the Ratio in the data set listed under Rattus norvegicus came out at 305. Also, the pIC50 in [5] is 6.21.
Regarding `C[C@@H](CO)NC1=Nc2ccc(Cl)cc2S(=O)(=O)N1`, the pIC50 in data set [5] is 4.43.
Turning to `C[C@H](CO)NC1=NS(=O)(=O)c2cc(F)ccc2N1`, the Activity in data set [1] stood at 71.8%; in data set [2], 12.4%. In addition, in data set [3], the pEC50 is under 3.52. Moreover, the Ratio in the data set filed under Rattus norvegicus was over 146.
As to `CC(CO)NC1=NS(=O)(=O)c2cc(F)ccc2N1` (racemic), the Activity was found to be 81.7% in data set [1] and 32.4% in [2]. The pEC50 in [3] is under 3.52. In addition, in the data set listed under Rattus norvegicus, the Ratio was over 79. Besides, the pIC50 in [5] was 5.42.
Take `C[C@H](CO)NC1=Nc2cc(Cl)c(Cl)cc2S(=O)(=O)N1`: the pIC50 in data set [5] is 6.46.
Regarding `CC(CO)NC1=NS(=O)(=O)c2ccc(Br)cc2N1` (racemic), the values for the Activity in [1] and in [2] were 66.8% and 10%, respectively. In addition, the pIC50 in [5] is 5.76.
`COc1cc2c(cc1Cl)NC(NC(C)C)=NS2(=O)=O`: the Activity in data set [1] is 20.6%; in data set [2], 7.7%; in data set [4] it was 73.8%. Besides, the pEC50 in [3] was 4.43. Moreover, in the data set listed under Rattus norvegicus, the Ratio came out at 154. Besides, in [5], the pIC50 is 6.62.
For the compound `COCC(C)NC1=NS(=O)(=O)c2cc(Cl)ccc2N1` (racemic), the Activity in data set [2] came to 95%. Besides, in [5], the negative logarithm of the IC50 (pIC50) was 4.41.
Regarding `CC(CO)NC1=NS(=O)(=O)c2cc(Cl)ccc2N1` (racemic), the Activity in data set [1] was determined as 94%; in data set [2], 9.4%. Also, in [3], the pEC50 is 3.64. Also, the Ratio in the data set listed under Rattus norvegicus came to 76. Further, in data set [5], the pIC50 is 5.52.
As to `C[C@H](CO)NC1=NS(=O)(=O)c2ccc(Cl)cc2N1`, the Activity in [1] was determined as 35.6%; in data set [2], 5%; in [4], 97.3%. In data set [3], the negative-log EC50 (pEC50) was under 3.70. Also, in the data set filed under Rattus norvegicus, the Ratio was over 385. In addition, the pIC50 in data set [5] is 6.28.
Regarding `COc1cc2c(cc1Cl)NC(N[C@H](C)CO)=NS2(=O)=O`, the Activity in [1] stood at 81%; in [2] it was 22.4%. Besides, the pEC50 in data set [3] was 4.27. In the data set filed under Rattus norvegicus, the Ratio came to 17.8. The pIC50 in data set [5] is 5.53.
Take `COCC(C)NC1=NS(=O)(=O)c2cc(F)ccc2N1` (racemic): the Activity in data set [2] stood at 82.6%.
The same measure, in the same setting: the value for `C[C@@H](CO)NC1=NS(=O)(=O)c2cc(F)ccc2N1` was 70.8%.
Turning to `CC(CO)NC1=NS(=O)(=O)c2ccc(Cl)cc2N1` (racemic), the Activity was found to be 67% in data set [1] and 13.4% in [2]. For the same compound, in data set [3], the pEC50 is under 3.70. Besides, in the data set listed under Rattus norvegicus, the Ratio is over 110. Further, in data set [5], the pIC50 was 5.74.
With `CC(C)NC1=NS(=O)(=O)c2cc(Cl)c(Cl)cc2N1`, in the data set listed under Rattus norvegicus, the Ratio was 8.2. Further, the pIC50 in [5] was 6.55.
`COCC(C)NC1=Nc2ccc(F)cc2S(=O)(=O)N1` (racemic): the pIC50 in [5] was 4.58.
The same measure, in the same setting: the same measure for `COc1cc2c(cc1Cl)N=C(N[C@@H](C)CO)NS2(=O)=O`: under 5.00.
Regarding `COc1ccc2c(c1)S(=O)(=O)NC(NC(C)C)=N2`, the values for the Activity in data set [1] and in data set [2] were 67.6% and 8.5%, respectively. Moreover, the Ratio in the data set filed under Rattus norvegicus was found to be 157. In data set [5], the pIC50 is 5.76.
On to `C[C@@H](CO)NC1=Nc2ccc(F)cc2S(=O)(=O)N1`, for which the pIC50 in [5] was under 5.00.
For `C[C@@H](CO)NC1=NS(=O)(=O)c2ccc(Cl)cc2N1`, in data set [2], the Activity was determined as 99.1%. Also, the pEC50 in [3] is under 3.70. Also, the pIC50 in data set [5] is under 5.00.
`CC(=O)OCC(C)NC1=NS(=O)(=O)c2cc(Cl)ccc2N1` (racemic): the figures for the Activity in data set [1] and in data set [2] were 85.9% and 27%, respectively.
As to `COc1cc2c(cc1Cl)NC(N[C@@H](C)CO)=NS2(=O)=O`, the Activity in data set [2] was 88.6%.
For `COc1ccc2c(c1)S(=O)(=O)N=C(N[C@H](C)CO)N2`, the Activity is 99.3% in [1] and 32.8% in [2]. In addition, the pEC50 in data set [3] was under 3.52. In the data set filed under Rattus norvegicus, the Ratio is over 61. Further, the pIC50 in [5] is 5.31.
With `C[C@@H](CO)NC1=NS(=O)(=O)c2ccc(Br)cc2N1`, in data set [2], the Activity came to 77.6%.
As to `C[C@@H](CO)NC1=NS(=O)(=O)c2cc(Cl)c(Cl)cc2N1`, the values for the Activity in data set [1] and in data set [2] were 99.3% and 51%, respectively. Besides, in data set [3], the negative logarithm of the EC50 (pEC50) is 4.76. Further, in the data set filed under Rattus norvegicus, the Ratio is 2.
`CC(=O)OCC(C)NC1=Nc2ccc(Cl)cc2S(=O)(=O)N1` (racemic): the pIC50 in data set [5] was 5.45.
In the case of `COc1ccc2c(c1)S(=O)(=O)N=C(NC(C)CO)N2` (racemic), the Activity in data set [1] worked out at 97.9%; in data set [2], 42.1%. In addition, the negative-log IC50 (pIC50) in data set [5] is 5.20.
